Test results as given in PMC5656813 (Arthritis & Rheumatology (Hoboken, N.j.), 2017).

Assays:
healthy volunteers = details: cited from earlier work
JAK‐1 relative to JAK‐2 = details: human whole blood assays; cited from earlier work
[1] = tested on: RA patients with an inadequate response to MTX; assay: Study 1; format: in vivo, human
Method in brief: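 Randomized, double-blind, placebo-controlled trial at one site, 36 RA patients. Patients had MTX for ≥6 months and a stable 7.5–25 mg/week dose for ≥4 weeks, continued throughout. Oral capsules for 4 weeks: 200 mg once daily or 100 mg twice daily. ACR20/50/70 responses, DAS28-CRP and ACR core components (pain VAS, HAQ DI) scored as change from baseline. Intent-to-treat population.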

[2] = tested on: VCAM‐1, ICAM‐1, MMP‐3, haptoglobin, IL‐18, YKL‐40; assay: Study 2, PD marker proteins in plasma; format: in vivo, human; details: 75, 150, or 300 mg, after 4 weeks
Method in brief: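 Plasma taken at baseline and week 4 from all study 2 participants. Dosed once daily for 4 weeks. YKL-40 measured by ELISA; VCAM-1, ICAM-1, MMP-3, haptoglobin and IL-18 quantified by a second technology at a service laboratory. Each patient normalized to own baseline, expressed as percent change. Mean ± SEM; Kruskal-Wallis test with Dunn's post hoc test.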

RA patients = assay: Study 2, treatment‐emergent adverse events; format: in vivo, human
Method in brief: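 Both double-blind, placebo-controlled trials in RA patients on stable MTX. Oral capsules daily for 4 weeks, with 7–10-day follow-up: 200 mg once daily or 100 mg twice daily (study 1); 30, 75, 150 or 300 mg once daily (study 2). At every visit: AEs, vital signs, hematology, serum biochemistry, coagulation and urinalysis. EKG at baseline and follow-up, plus week 4 in study 1. Safety population, descriptive treatment-emergent AE summaries.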

O=C(Nc1nc2cccc(-c3ccc(CN4CCS(=O)(=O)CC4)cc3)n2n1)C1CC1 [Filgotinib]
inhibition of JAK pathways in PD assays (healthy volunteers; healthy volunteers, daily doses of ≥100 mg): Significant inhibition of JAK‐1 pathways but not JAK‐2 | tolerability and safety in healthy volunteers (healthy volunteers; up to 10 days, doses up to 450 mg once daily): well tolerated and safe | selectivity for inhibition of JAK‐1 relative to JAK‐2 (JAK‐1 relative to JAK‐2): ~30 fold | ACR20 responders at week 4 ([1]; 100 mg twice daily, study 1): 11 (91.7) no. (%) | ACR50 responders at week 4 ([1]; 100 mg twice daily, study 1): 4 (33.3) no. (%) | DAS28‐CRP, mean change from baseline at week 4 ([1]; 100 mg twice daily, study 1): −2.81 | HAQ DI score, mean change from baseline at week 4 ([1]; 100 mg twice daily, study 1): −0.52 | Patient's assessment of pain, mean change from baseline at week 4 ([1]; 100 mg twice daily, study 1): −29.8 0–10‐cm VAS | Patient's global assessment of disease activity, mean change from baseline at week 4 ([1]; 100 mg twice daily, study 1): −25.8 0–10‐cm VAS | Physician's global assessment of disease activity, mean change from baseline at week 4 ([1]; 100 mg twice daily, study 1): −35.0 0–10‐cm VAS | Remission rate (DAS28‐CRP <2.6) at week 4 ([1]; 100 mg twice daily, study 1): 3 (25.0) no. (%) | SJC66, mean change from baseline at week 4 ([1]; 100 mg twice daily, study 1): −15.4 | Serum CRP, mean change from baseline at week 4 ([1]; 100 mg twice daily, study 1): -13.84 mg/L | TJC68, mean change from baseline at week 4 ([1]; 100 mg twice daily, study 1): −36.3 | time to normalization of serum CRP level ([1]; 200 mg once daily and 100 mg twice daily, study 1): ≤ 1 week | ACR20 responders at week 4 ([1]; 200 mg once daily, study 1): 9 (75.0) no. (%) | ACR50 responders at week 4 ([1]; 200 mg once daily, study 1): 2 (16.7) no. (%) | DAS28‐CRP, mean change from baseline at week 4 ([1]; 200 mg once daily, study 1): −2.23 | HAQ DI score, mean change from baseline at week 4 ([1]; 200 mg once daily, study 1): −0.57 | Patient's assessment of pain, mean change from baseline at week 4 ([1]; 200 mg once daily, study 1): −24.3 0–10‐cm VAS | Patient's global assessment of disease activity, mean change from baseline at week 4 ([1]; 200 mg once daily, study 1): −23.8 0–10‐cm VAS | Physician's global assessment of disease activity, mean change from baseline at week 4 ([1]; 200 mg once daily, study 1): −26.7 0–10‐cm VAS | Remission rate (DAS28‐CRP <2.6) at week 4 ([1]; 200 mg once daily, study 1): 2 (16.7) no. (%) | SJC66, mean change from baseline at week 4 ([1]; 200 mg once daily, study 1): −12.8 | Serum CRP, mean change from baseline at week 4 ([1]; 200 mg once daily, study 1): -35.05 mg/L | TJC68, mean change from baseline at week 4 ([1]; 200 mg once daily, study 1): −23.1 | patients achieving an ACR20 response ([1]; study 1, all filgotinib‐treated patients, end of 4 weeks): > 83% | effect on levels of circulating PD markers [2]: dose‐dependent effect | treatment-related TEAE: Abdominal discomfort (RA patients; 30 mg once daily): 0 number (%) of patients | treatment-related TEAE: Abdominal pain, upper (RA patients; 30 mg once daily): 0 number (%) of patients | treatment-related TEAE: Aspartate aminotransferase increased (RA patients; 30 mg once daily): 1 (5.9) number (%) of patients | treatment-related TEAE: Blood amylase increased (RA patients; 30 mg once daily): 0 number (%) of patients | treatment-related TEAE: Blood and lymphatic system disorders (RA patients; 30 mg once daily): 0 number (%) of patients | treatment-related TEAE: Blood triglycerides increased (RA patients; 30 mg once daily): 1 (5.9) number (%) of patients | treatment-related TEAE: Cystitis, noninfectious (RA patients; 30 mg once daily): 0 number (%) of patients | treatment-related TEAE: Duodenogastric reflux (RA patients; 30 mg once daily): 0 number (%) of patients | treatment-related TEAE: Ear and labyrinth disorders (RA patients; 30 mg once daily): 0 number (%) of patients | treatment-related TEAE: Gastrointestinal disorders (RA patients; 30 mg once daily): 1 (5.9) number (%) of patients | treatment-related TEAE: Gastrointestinal pain (RA patients; 30 mg once daily): 0 number (%) of patients | treatment-related TEAE: General disorders and administration site reactions (RA patients; 30 mg once daily): 0 number (%) of patients | treatment-related TEAE: Gingival bleeding (RA patients; 30 mg once daily): 0 number (%) of patients | treatment-related TEAE: Infections and infestations (RA patients; 30 mg once daily): 0 number (%) of patients | treatment-related TEAE: Laboratory findings (RA patients; 30 mg once daily): 2 (11.8) number (%) of patients | treatment-related TEAE: Lipase increased (RA patients; 30 mg once daily): 0 number (%) of patients | treatment-related TEAE: Musculoskeletal and connective tissue disorders (RA patients; 30 mg once daily): 0 number (%) of patients | treatment-related TEAE: Nervous system disorders (RA patients; 30 mg once daily): 0 number (%) of patients | treatment-related TEAE: Renal and urinary disorders (RA patients; 30 mg once daily): 0 number (%) of patients | treatment-related TEAE: Abdominal discomfort (RA patients; 75 mg once daily): 0 number (%) of patients | treatment-related TEAE: Abdominal pain, upper (RA patients; 75 mg once daily): 0 number (%) of patients | treatment-related TEAE: Aspartate aminotransferase increased (RA patients; 75 mg once daily): 0 number (%) of patients | treatment-related TEAE: Blood amylase increased (RA patients; 75 mg once daily): 0 number (%) of patients | treatment-related TEAE: Blood and lymphatic system disorders (RA patients; 75 mg once daily): 1 (4.5) number (%) of patients | treatment-related TEAE: Blood triglycerides increased (RA patients; 75 mg once daily): 0 number (%) of patients | treatment-related TEAE: Cystitis, noninfectious (RA patients; 75 mg once daily): 0 number (%) of patients | treatment-related TEAE: Duodenogastric reflux (RA patients; 75 mg once daily): 1 (4.5) number (%) of patients | treatment-related TEAE: Ear and labyrinth disorders (RA patients; 75 mg once daily): 0 number (%) of patients | treatment-related TEAE: Gastrointestinal disorders (RA patients; 75 mg once daily): 2 (9.1) number (%) of patients | treatment-related TEAE: Gastrointestinal pain (RA patients; 75 mg once daily): 0 number (%) of patients | treatment-related TEAE: General disorders and administration site reactions (RA patients; 75 mg once daily): 0 number (%) of patients | treatment-related TEAE: Gingival bleeding (RA patients; 75 mg once daily): 1 (4.5) number (%) of patients | treatment-related TEAE: Infections and infestations (RA patients; 75 mg once daily): 0 number (%) of patients | treatment-related TEAE: Laboratory findings (RA patients; 75 mg once daily): 0 number (%) of patients | treatment-related TEAE: Lipase increased (RA patients; 75 mg once daily): 0 number (%) of patients | treatment-related TEAE: Musculoskeletal and connective tissue disorders (RA patients; 75 mg once daily): 0 number (%) of patients | treatment-related TEAE: Nervous system disorders (RA patients; 75 mg once daily): 0 number (%) of patients | treatment-related TEAE: Renal and urinary disorders (RA patients; 75 mg once daily): 0 number (%) of patients | treatment-related TEAE: Abdominal discomfort (RA patients; 150 mg once daily): 0 number (%) of patients | treatment-related TEAE: Abdominal pain, upper (RA patients; 150 mg once daily): 0 number (%) of patients | treatment-related TEAE: Aspartate aminotransferase increased (RA patients; 150 mg once daily): 0 number (%) of patients | treatment-related TEAE: Blood amylase increased (RA patients; 150 mg once daily): 0 number (%) of patients | treatment-related TEAE: Blood and lymphatic system disorders (RA patients; 150 mg once daily): 0 number (%) of patients | treatment-related TEAE: Blood triglycerides increased (RA patients; 150 mg once daily): 0 number (%) of patients | treatment-related TEAE: Cystitis, noninfectious (RA patients; 150 mg once daily): 0 number (%) of patients | treatment-related TEAE: Duodenogastric reflux (RA patients; 150 mg once daily): 0 number (%) of patients | treatment-related TEAE: Ear and labyrinth disorders (RA patients; 150 mg once daily): 0 number (%) of patients | treatment-related TEAE: Gastrointestinal disorders (RA patients; 150 mg once daily): 1 (6.7) number (%) of patients | treatment-related TEAE: Gastrointestinal pain (RA patients; 150 mg once daily): 0 number (%) of patients | treatment-related TEAE: General disorders and administration site reactions (RA patients; 150 mg once daily): 0 number (%) of patients | treatment-related TEAE: Gingival bleeding (RA patients; 150 mg once daily): 0 number (%) of patients | treatment-related TEAE: Infections and infestations (RA patients; 150 mg once daily): 0 number (%) of patients | treatment-related TEAE: Laboratory findings (RA patients; 150 mg once daily): 0 number (%) of patients | treatment-related TEAE: Lipase increased (RA patients; 150 mg once daily): 0 number (%) of patients | treatment-related TEAE: Musculoskeletal and connective tissue disorders (RA patients; 150 mg once daily): 0 number (%) of patients | treatment-related TEAE: Nervous system disorders (RA patients; 150 mg once daily): 0 number (%) of patients | treatment-related TEAE: Renal and urinary disorders (RA patients; 150 mg once daily): 0 number (%) of patients | treatment-related TEAE: Abdominal discomfort (RA patients; 300 mg once daily): 0 number (%) of patients | treatment-related TEAE: Abdominal pain, upper (RA patients; 300 mg once daily): 0 number (%) of patients | treatment-related TEAE: Aspartate aminotransferase increased (RA patients; 300 mg once daily): 0 number (%) of patients | treatment-related TEAE: Blood amylase increased (RA patients; 300 mg once daily): 0 number (%) of patients | treatment-related TEAE: Blood and lymphatic system disorders (RA patients; 300 mg once daily): 0 number (%) of patients | treatment-related TEAE: Blood triglycerides increased (RA patients; 300 mg once daily): 0 number (%) of patients | treatment-related TEAE: Cystitis, noninfectious (RA patients; 300 mg once daily): 1 (5.0) number (%) of patients | treatment-related TEAE: Duodenogastric reflux (RA patients; 300 mg once daily): 0 number (%) of patients | treatment-related TEAE: Ear and labyrinth disorders (RA patients; 300 mg once daily): 0 number (%) of patients | treatment-related TEAE: Gastrointestinal disorders (RA patients; 300 mg once daily): 2 (10.0) number (%) of patients | treatment-related TEAE: Gastrointestinal pain (RA patients; 300 mg once daily): 1 (5.0) number (%) of patients | treatment-related TEAE: General disorders and administration site reactions (RA patients; 300 mg once daily): 0 number (%) of patients | treatment-related TEAE: Gingival bleeding (RA patients; 300 mg once daily): 0 number (%) of patients | treatment-related TEAE: Laboratory findings (RA patients; 300 mg once daily): 0 number (%) of patients | treatment-related TEAE: Lipase increased (RA patients; 300 mg once daily): 0 number (%) of patients | treatment-related TEAE: Musculoskeletal and connective tissue disorders (RA patients; 300 mg once daily): 0 number (%) of patients | treatment-related TEAE: Nervous system disorders (RA patients; 300 mg once daily): 0 number (%) of patients | treatment-related TEAE: Renal and urinary disorders (RA patients; 300 mg once daily): 1 (5.0) number (%) of patients
